Assay results: PubChem BioAssay
Inconclusive results are not listed.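 Rule for the calls, unless noted: active = inhibition over a set limit, the all-compound mean plus 3 SD, in both replicate runs; inconclusive = over that limit in just one replicate run; inactive = at or under that limit in both runs.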 Non-standard residues stand in square brackets, D forms with d. Residues, ends and D or L forms follow the SMILES beside them. ξ: configuration not given here. *: point of attachment. Cbz = O=C(OCc1ccccc1)*; ξV = CC(C)C(N)C(=O)O; OtBu = CC(C)(C)O*

Tests used:
[1] = OD615 S. cerevisiae growth inhibition, permissive medium, pilot counter-assay, permissive growth control for S. cerevisiae lifespan shortening project (AID 705;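 active = growth inhibition above 25% in both replicates, a cutoff set 3 SD above the mean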); conditions: OD615, 24 h, at 10 µM, active compounds read high
Method in brief: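 System: S. cerevisiae with engineered DeaD lifespan system / Measured by: absorbance (optical density) at 615 nm / Read-out: reduction in yeast growth (OD615) / Times: 4 h cell pre-growth, 24 h exposure at 30 °C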

[2] = Restrictive medium S. cerevisiae growth inhibition, OD615, pilot screen of yeast lifespan reduction project, restrictive growth control (AID 706;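 active = growth inhibition above a set limit, 3 SD over mean compound inhibition, in both replicates, cut at about 43% in these data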;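 note: modified DeaD lifespan yeast strain shifted to restrictive glucose medium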); conditions: OD615, 48 h, at 10 µM, active compounds read high
Method in brief: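 System: Engineered S. cerevisiae DeaD strain | Buffer or medium: Glucose-based CSMM-D restrictive medium | Schedule: 4 h pre-incubation, 48 h exposure at 30 °C | Technique: Optical density at 615 nm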

[3] = viability gain of MRP-1-high H69AR cells under doxorubicin, pilot screen, MRP-1 activator project, CellTiter-Glo, duplicate (AID 807;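 active = viability increase at or above a cutoff of the median across tested compounds plus 3 SD, cut at about 8.5% in these data, passing the limit was not always enough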;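 note: compound pretreatment 18-22 h then 72 h combined with doxorubicin; 0% = doxorubicin alone and 100% = vehicle without doxorubicin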); conditions: H69AR viability with doxorubicin, CellTiter-Glo luminescence; at 10 µM; active compounds read high
[4] = growth suppression of beta-catenin knockout HCT116, pilot screen, human colon tumor cells (AID 823;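 active = cell viability at or below a set limit in both duplicate runs, the limit being the all-compound median minus 4 SD, cut at about 23% in these data, passing the limit was not always enough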;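 note: 0% = wells killed by 20 µM Hyamine and 100% = untreated DMSO cell wells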); conditions: CellTiter-Glo, 60 h, at 10 µM, active compounds read low
[5] = growth suppression of PTEN-deleted HCT116, pilot screen, cell-based, HCT116 clonal line, CellTiter-Glo (AID 824;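 active = viability at or below 27.92% in each of two runs, the all-compound median minus 4 SD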;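 note: 0% = 20 µM Hyamine control and 100% = vehicle cell control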); conditions: 60 h, at 10 µM, active compounds read low
[6] = inhibitors of the yeast RAM network, pilot screen, dse1pr::URA3 reporter, 5-FOA selection (AID 869);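 note: 0% = DMSO wells with no growth and 100% = 10 µM 1-NA-PP1 with full growth; RAM network block rescues cells from 5-FOA so hits raise OD615 growth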; conditions: S. cerevisiae dse1pr::URA3 5-FOA growth, OD615, 2 d; at 10 µM; active compounds read high; strain carries analog-sensitive mutant Cbk1 kinase
[7] = RAM signaling pathway blockade in yeast – S. cerevisiae, Pdr1DBD-CYC8 efflux-inhibited sensitized strain, primary screen (AID 1298;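 active = RAM network inhibition above 8.4% in each of two replicates, 3 SD over the compound average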;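 note: 0% = DMSO untreated cells without growth and 100% = 10 µM 1-NA-PP1 full growth; higher means more yeast growth rescued from 5-FOA killing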); conditions: S. cerevisiae cbk1-as DSE1-URA3 strain, 5-FOA growth OD615, 2 d; at 50 µM; active compounds read high

Oc1[nH]c2ccccc2c1C=Nc1ccc2c(c1)OCO2
inactive: growth inhibition [1] -18.5% | growth inhibition [2] -9.39% | viability increase [3] -5.2% | viability [4] 75% | viability [5] 71.4% | inhibition [6] 1.74% | RAM network inhibition [7] 1.86%

COc1ccc(C2CC(c3ccc(F)cc3)Nc3nc(N)nn32)cc1OC (configuration not stated)
inactive: growth inhibition [1] -0.9% | growth inhibition [2] 4.9% | viability increase [3] -0.13% | viability [4] 102% | viability [5] 92.4% | inhibition [6] 1.21% | RAM network inhibition [7] 7.75%

CCOc1ccc(N=Cc2c(O)cc(C)oc2=O)cc1
inactive: growth inhibition [1] -1.27% | growth inhibition [2] 8.93% | viability increase [3] -2.82% | viability [4] 107% | viability [5] 101% | inhibition [6] 1.21% | RAM network inhibition [7] 1.99%

CCOC(=O)C(CCC#N)(CCC#N)C(=O)OCC
inactive: growth inhibition [1] -11.9% | growth inhibition [2] -5.42% | viability increase [3] -0.16% | viability [4] 95.9% | viability [5] 102% | inhibition [6] 0.445% | RAM network inhibition [7] 5.31%

N#CCCN(CCC#N)C(=O)c1ccc(Cl)cc1
inactive: growth inhibition [1] -2.15% | growth inhibition [2] -11.1% | viability increase [3] -1.59% | viability [4] 92.7% | viability [5] 93.2% | inhibition [6] 1.3% | RAM network inhibition [7] 3.78%

O=C1c2ccccc2NC(c2ccccc2)N1c1ccc(O)cc1 (configuration not stated)
inactive: growth inhibition [1] -0.23% | growth inhibition [2] 1.65% | viability increase [3] -3.15% | viability [4] 87.1% | viability [5] 90.8% | inhibition [6] 1.19% | RAM network inhibition [7] 1.89%

Cc1sc(NC(=O)CCCC(=O)O)c(C#N)c1C
inactive: growth inhibition [1] -0.59% | growth inhibition [2] 16.8% | viability increase [3] -1.9% | viability [4] 99.4% | viability [5] 99% | inhibition [6] 1.27% | RAM network inhibition [7] 3.31%

CCCCC1CCC(c2nc(-c3cccnc3)no2)CC1 (configuration not stated)
inactive: growth inhibition [1] -7.54% | growth inhibition [2] 9.22% | viability increase [3] -0.18% | viability [4] 93.5% | viability [5] 88% | inhibition [6] -1.52% | RAM network inhibition [7] -1.92%

COc1cccc(CNC(=O)C2CCN(S(=O)(=O)c3cccc4cccnc34)CC2)c1
inactive: growth inhibition [1] -10.5% | growth inhibition [2] -2.92% | viability increase [3] -1.45% | viability [4] 100% | viability [5] 97.5% | inhibition [6] 2.88% | RAM network inhibition [7] 3.03%

COc1ccc(-c2nc(CS(=O)CC(=O)NCc3ccco3)c(C)o2)cc1OC (configuration not stated)
inactive: growth inhibition [1] 1.38% | growth inhibition [2] -5.82% | viability increase [3] -4.57% | viability [4] 83.4% | viability [5] 84.6% | inhibition [6] 0.205% | RAM network inhibition [7] 4.18%

O=C(Nc1ccccc1)N(CCc1ccncc1)C1CCCCC1
inactive: growth inhibition [1] -7% | growth inhibition [2] -2.46% | viability increase [3] -2.85% | viability [4] 97.4% | viability [5] 98.9% | inhibition [6] 1.18% | RAM network inhibition [7] -0.83%

O=C1c2ccccc2C(Nc2ccc3c(c2)OCCO3)N1c1ccccn1 (configuration not stated)
inactive: growth inhibition [1] -10.6% | growth inhibition [2] -13.5% | viability increase [3] -1.97% | viability [4] 81.5% | viability [5] 85.6% | inhibition [6] 1.86% | RAM network inhibition [7] 4.05%

CCCCC(=O)OCCNC(=O)c1cc2ccccc2oc1=O
inactive: growth inhibition [1] -3.98% | growth inhibition [2] -0.93% | viability increase [3] -2.04% | viability [4] 92.3% | viability [5] 95.2% | inhibition [6] 2.96% | RAM network inhibition [7] 2.46%

Fc1cc2nc(-c3ccncc3)[nH]c2cc1F
inactive: growth inhibition [1] -7.19% | growth inhibition [2] -19.1% | viability increase [3] -1.54% | viability [4] 109% | viability [5] 94.6% | inhibition [6] 0.625% | RAM network inhibition [7] 2.24%

CC1=C(C(=O)Nc2ccccc2C)C(c2ccccc2)NC(=O)N1 (configuration not stated)
inactive: growth inhibition [1] 0.05% | growth inhibition [2] -7.71% | viability increase [3] -1.25% | viability [4] 97.9% | viability [5] 97.9% | inhibition [6] 1.01% | RAM network inhibition [7] 2.69%

O=C(c1ccc(CS(=O)(=O)c2ccc(Br)cc2)o1)N1CCN(c2ncccn2)CC1
inactive: growth inhibition [1] -4.05% | growth inhibition [2] -7.28% | viability increase [3] -4.3% | viability [4] 86.2% | viability [5] 96% | inhibition [6] 1.94% | RAM network inhibition [7] 3.64%

CCc1ccc(NC(=O)CN(c2ccc3c(c2)OCO3)S(=O)(=O)c2c(C)noc2C)cc1
inactive: growth inhibition [1] -16.8% | growth inhibition [2] -11.4% | viability increase [3] 0.12% | viability [4] 85.5% | viability [5] 80.5% | inhibition [6] 3.38% | RAM network inhibition [7] 9.54%

Cc1c(N=C2C(=O)Nc3ccccc32)c(=O)n(-c2ccccc2)n1C
inactive: growth inhibition [1] -1.19% | growth inhibition [2] 0.225% | viability increase [3] -2.29% | viability [4] 108% | viability [5] 90.3% | inhibition [6] 0.61% | RAM network inhibition [7] 1.79%

CSc1oc(-c2ccc(F)cc2)nc1S(=O)(=O)c1ccc(F)cc1
inactive: growth inhibition [1] -2.23% | growth inhibition [2] -6.25% | viability increase [3] -1.96% | viability [4] 85.1% | viability [5] 79.6% | inhibition [6] 1.59% | RAM network inhibition [7] 4.1%

Clc1ccc(C2CC(c3cccs3)n3ncnc3N2)c(Cl)c1 (configuration not stated)
inactive: growth inhibition [1] -5.32% | growth inhibition [2] 17.4% | viability increase [3] -4.06% | viability [4] 78.7% | viability [5] 69.3% | inhibition [6] 2.1% | RAM network inhibition [7] 2.15%

Cc1ccc(N2C(=O)c3oc4ccccc4c(=O)c3C2c2cccnc2)nc1 (configuration not stated)
inactive: growth inhibition [1] -12.7% | growth inhibition [2] -4.26% | viability increase [3] 0.88% | viability [4] 99.3% | viability [5] 102% | inhibition [6] 1.04% | RAM network inhibition [7] 5.38%

Nc1c(C(=O)NCc2ccccc2)nnn1Cc1ccccc1
inactive: growth inhibition [1] -6.54% | growth inhibition [2] 4.1% | viability increase [3] 1.95% | viability [4] 99.8% | viability [5] 91.2% | inhibition [6] 1.02% | RAM network inhibition [7] 2.99%

COC(=O)c1c(N2C(=O)CCC2=O)sc2c1CCCC2
inactive: growth inhibition [1] -1.48% | growth inhibition [2] 0.535% | viability increase [3] -2.89% | viability [4] 102% | viability [5] 93.4% | inhibition [6] 1.26% | RAM network inhibition [7] -1.57%

CCC(=O)Nc1c2c(nn1-c1cccc(Cl)c1)CSC2
inactive: growth inhibition [1] -7.68% | growth inhibition [2] -8.67% | viability increase [3] -1.61% | viability [4] 89.7% | viability [5] 86.1% | inhibition [6] 2.1% | RAM network inhibition [7] 1.11%

Oc1c(C(c2ccccc2)N2CCCCC2)sc2ncnn12 (configuration not stated)
inactive: growth inhibition [1] -0.17% | growth inhibition [2] -3.96% | viability increase [3] -0.8% | viability [4] 95.7% | viability [5] 91.8% | inhibition [6] 1.76% | RAM network inhibition [7] 0.66%

NC(=O)c1ccsc1NC(=O)C1CC1
inactive: growth inhibition [1] -0.315% | growth inhibition [2] 0.175% | viability increase [3] -2.38% | viability [4] 103% | viability [5] 100% | inhibition [6] 1.22% | RAM network inhibition [7] 0.32%

CC(=O)c1ccc(OCC(O)COc2ccc(C(C)=O)cc2)cc1
inactive: growth inhibition [1] -2.04% | growth inhibition [2] -4.87% | viability increase [3] 0.11% | viability [4] 96.2% | viability [5] 94.7% | inhibition [6] 1.22% | RAM network inhibition [7] 0.16%

COc1cccc(-c2nnc(NC(=O)C3CCCCC3)o2)c1
inactive: growth inhibition [1] -14% | growth inhibition [2] -2.06% | viability increase [3] -3.8% | viability [4] 83.5% | viability [5] 85.7% | inhibition [6] 1.85% | RAM network inhibition [7] 1.88%

Cc1nc(CNS(=O)(=O)c2ccccc2F)cs1
inactive: growth inhibition [1] -2.92% | growth inhibition [2] 0.715% | viability increase [3] -0.6% | viability [4] 94.1% | viability [5] 91.5% | inhibition [6] 0.335% | RAM network inhibition [7] -0.57%

COc1ccc(OC)c(S(=O)(=O)NCc2cn3c(C)csc3n2)c1
inactive: growth inhibition [1] -10.1% | growth inhibition [2] 5.41% | viability increase [3] -1.77% | viability [4] 103% | viability [5] 96.5% | inhibition [6] 0.045% | RAM network inhibition [7] 5.95%

Cc1ccccc1C(=O)Nc1ccccc1
inactive: growth inhibition [1] -0.285% | growth inhibition [2] -2.05% | viability increase [3] -0.99% | viability [4] 96.1% | viability [5] 85.4% | inhibition [6] 0.28% | RAM network inhibition [7] 0.56%

CC(C)C(NC(=O)OCc1ccccc1)C(=O)NCC(=O)OC(C)(C)C (configuration not stated) (Cbz-[ξV]-Gly-OtBu)
inactive: growth inhibition [1] -5.84% | growth inhibition [2] -2.87% | viability increase [3] 0.2% | viability [4] 96.6% | viability [5] 95.2% | inhibition [6] 1.82% | RAM network inhibition [7] 3.16%

CC(C)Sc1nc(-c2cccs2)nc2c1c(=O)n(C)c(=O)n2C
inactive: growth inhibition [1] -2.16% | growth inhibition [2] -19% | viability increase [3] -6.85% | viability [4] 77.3% | viability [5] 69.4% | inhibition [6] 1.46% | RAM network inhibition [7] 7.05%

CC1Cc2ccccc2N1C(=O)Cn1cnc2ccccc2c1=O (configuration not stated)
inactive: growth inhibition [1] 3.42% | growth inhibition [2] -17.3% | viability increase [3] 0.12% | viability [4] 99.4% | viability [5] 93.3% | inhibition [6] -0.455% | RAM network inhibition [7] -0.47%

CCn1c2ccccc2c2cc(NC(=O)c3ccco3)ccc21
inactive: growth inhibition [1] -4.29% | growth inhibition [2] -0.22% | viability increase [3] -3.74% | viability [4] 96.1% | viability [5] 93% | inhibition [6] 0.345% | RAM network inhibition [7] 0.96%

Cc1ccc(N2CCN(C(=O)c3ccccc3F)CC2)c(C)c1
inactive: growth inhibition [1] -12.4% | growth inhibition [2] -14.5% | viability increase [3] 2.73% | viability [4] 93.3% | viability [5] 91% | inhibition [6] -0.61% | RAM network inhibition [7] 4.91%
